Assay results from PMC4569680 (Advances in Therapy, 2015).
Read-outs that look alike come from different tables or passages of the source. Marks after values point to notes of the source that are not given here.

Assays:
[1] = assay type: in vivo, human; conditions: for AR (accumulation ratio): AUC0–24h Day 16 / AUC0–24h Day 1, mean (SD)
Outline: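 Patients received 25–400 mg QD or placebo on Day 1 and Days 3–16, fasted overnight, with a standardized breakfast within 10 min. Venous blood was drawn at 0, 0.5, 1, 1.5, 2, 3, 4, 6, 8 and 12 h on Days 1 and 16, and before breakfast on Days 2, 17 and 18. Drug was measured by HPLC-MS/MS, range 1–2000 ng/mL. AR = AUC0–24h Day 16/Day 1; linearity factor = AUC0–24h Day 16/AUC0–∞ Day 1.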

[2] = 24-h urinary excretion rate of unchanged canagliflozin; assay type: in vivo, human; conditions: for Urinary excretion rate: mean (SD)
Outline: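 Urine was collected 0–24 h on Days 1 and 16 during once-daily dosing at 25, 100, 200 or 400 mg, given on Day 1 and Days 3–16 between 8:00 and 9:00 a.m. A standardized breakfast followed within 10 min. Unchanged drug was measured by solid-phase extraction and HPLC-MS/MS with a 13C6-labelled internal standard. The validated range was 1–2000 ng/mL.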

[3] = test system: Japanese patients with T2DM; assay: Urinary glucose excretion; assay type: in vivo, human; conditions: for mean change from baseline in UGE0–24h: Day 1
Outline: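 Urine was collected in timed intervals (0–2 through 13–24 h) on Days 0, 1 and 16, and as 0–24 h pools on Days 2–6, 15, 17 and 18. Dosing was 25–400 mg or placebo QD on Day 1 and Days 3–16. Change from the Day 0 single-blind placebo baseline was determined on each collection day.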

[4] = test system: Japanese patients with T2DM; assay: Renal threshold for glucose excretion; assay type: in vivo, human; conditions: Days 1 and 16, versus baseline Day 0
Outline: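 RTG was calculated post hoc for Days 0, 1 and 16 from measured plasma glucose, UGE and estimated glomerular filtration rate. Day 0 was a single-blind placebo baseline after an overnight fast; standardized meals were given at about 0, 4.5 and 10.5 h post-dose.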

[5] = test system: Japanese patients with T2DM; assay: Adverse events; assay type: in vivo, human
[6] = test system: Japanese patients with T2DM; assay: Urinary electrolyte excretion in 24 hours; assay type: in vivo, human
Outline: (§1)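 Volume-related safety was followed as changes from baseline in blood and urinary laboratory parameters: urine volume, sodium excretion, urine and serum osmolality, and hematocrit. Vital signs covered blood pressure, pulse rate and body temperature. Patients received 25–400 mg QD or placebo on Day 1 and Days 3–16 with standardized meals. Urine was collected in timed intervals or 0–24 h pools.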

[7] = test system: Japanese patients with T2DM; assay: Volume-related safety; assay type: in vivo, human
Outline: as §1

[8] = cited from earlier work
[9] = 25 mg QD repeated dose, Day 16, mean (SD), n = 12
[10] = 25 mg single dose, Day 1, mean (SD), n = 12
[11] = 100 mg QD repeated dose, Day 16, mean (SD), n = 12
[12] = 100 mg single dose, Day 1, mean (SD), n = 12
[13] = 200 mg QD repeated dose, Day 16, mean (SD), n = 14
[14] = 200 mg single dose, Day 1, mean (SD), n = 14
[15] = 400 mg QD repeated dose, Day 16, mean (SD), n = 13
[16] = 400 mg single dose, Day 1, mean (SD), n = 13
[17] = canagliflozin groups pooled, 2 cases in 2 of 51 patients

Cc1ccc([C@@H]2O[C@H](CO)[C@@H](O)[C@H](O)[C@H]2O)cc1Cc1ccc(-c2ccc(F)cc2)s1 [Canagliflozin]
AUC0–24h [1, 9]: 1556 (387) ng·h/mL
C max [1, 9]: 263 (91) ng/mL
t 1/2 [1, 9]: 14.21 (7.46) h
t max ([1]; 25 mg QD repeated dose, Day 16, median [min–max], n = 12): 1.0 [1.0–3.0] h
AUC0–24h [1, 10]: 1295 (240) ng·h/mL
C max [1, 10]: 248 (55) ng/mL
t 1/2 [1, 10]: 10.70 (1.76) h
t max ([1]; 25 mg single dose, Day 1, median [min–max], n = 12): 1.0 [1.0–2.0] h
AR (accumulation ratio) ([1]; 25 mg, n = 12): 1.19 (0.12)
AUC0–24h [1, 11]: 6635 (1367) ng·h/mL
C max [1, 11]: 1136 (330) ng/mL
t 1/2 [1, 11]: 11.81 (3.22) h
t max ([1]; 100 mg QD repeated dose, Day 16, median [min–max], n = 12): 1.0 [1.0–1.5] h
AUC0–24h [1, 12]: 5468 (899) ng·h/mL
C max [1, 12]: 1126 (228) ng/mL
t 1/2 [1, 12]: 10.22 (1.89) h
t max ([1]; 100 mg single dose, Day 1, median [min–max], n = 12): 1.0 [1.0–1.5] h
AR (accumulation ratio) ([1]; 100 mg, n = 12): 1.21 (0.12)
t 1/2 ([1]; 200 mg QD repeated dose, Day 16, mean (SD), n = 13): 16.16 (5.87)^c h
AUC0–24h [1, 13]: 16,716 (5464) ng·h/mL
C max [1, 13]: 2688 (805) ng/mL
t max ([1]; 200 mg QD repeated dose, Day 16, median [min–max], n = 14): 1.3 [1.0–1.5] h
AUC0–24h [1, 14]: 11,991 (3042) ng·h/mL
C max [1, 14]: 2304 (539) ng/mL
t 1/2 [1, 14]: 13.26 (4.96) h
t max ([1]; 200 mg single dose, Day 1, median [min–max], n = 14): 1.0 [1.0–1.5] h
AR (accumulation ratio) ([1]; 200 mg, n = 14): 1.38 (0.17)
t 1/2 ([1]; 400 mg QD repeated dose, Day 16, mean (SD), n = 12): 15.76 (5.56)^d h
AUC0–24h [1, 15]: 30,766 (7916) ng·h/mL
C max [1, 15]: 5236 (1123) ng/mL
t max ([1]; 400 mg QD repeated dose, Day 16, median [min–max], n = 13): 1.0 [1.0–1.5] h
AUC0–24h [1, 16]: 21,836 (4983) ng·h/mL
C max [1, 16]: 5028 (1733) ng/mL
t 1/2 [1, 16]: 12.15 (2.34) h
t max ([1]; 400 mg single dose, Day 1, median [min–max], n = 13): 1.0 [1.0–3.0] h
AR (accumulation ratio) ([1]; 400 mg, n = 13): 1.42 (0.29)
mean accumulation ratios (ARs) ([1]; AUC0–24h Day 16 / AUC0–24h Day 1, across doses 25–400 mg): 1.19–1.42
linearity factors ([1]; AUC0–24h Day 16 / AUC0–∞ Day 1, any dose (25, 100, 200, 400 mg)): ~1
elimination half-life (t 1/2) ([1]; Day 1, across doses 25–400 mg): 10.22 to 13.26 h
elimination half-life (t 1/2) ([1]; Day 16, across doses 25–400 mg): 11.81 to 16.16 h
t max ([1]; Day 16, across doses 25–400 mg): 1.0 to 1.3 h
plasma concentration reaches steady state ([1]; repeated QD dosing from Day 3, all doses): ≤ 7 days
Urinary excretion rate ([2]; 25 mg QD repeated dose, Day 16, 0–24 h, n = 12): 0.599 (0.183) %
Urinary excretion rate ([2]; 25 mg single dose, Day 1, 0–24 h, n = 12): 0.387 (0.070) %
Urinary excretion rate ([2]; 100 mg QD repeated dose, Day 16, 0–24 h, n = 12): 0.641 (0.204) %
Urinary excretion rate ([2]; 100 mg single dose, Day 1, 0–24 h, n = 12): 0.384 (0.084) %
Urinary excretion rate ([2]; 200 mg QD repeated dose, Day 16, 0–24 h, n = 14): 0.614 (0.195) %
Urinary excretion rate ([2]; 200 mg single dose, Day 1, 0–24 h, n = 14): 0.424 (0.107) %
Urinary excretion rate ([2]; 400 mg QD repeated dose, Day 16, 0–24 h, n = 13): 0.495 (0.153) %
Urinary excretion rate ([2]; 400 mg single dose, Day 1, 0–24 h, n = 13): 0.385 (0.097) %
24-h urinary excretion rate of unchanged canagliflozin ([2]; Day 1, means at each dose): approximately 0.4%
24-h urinary excretion rate of unchanged canagliflozin ([2]; Day 16, means at each dose): 0.5–0.6%
UGE after the last administration ([3]; 24–48 and 48–72 h after the last administration, ≥100 mg): increase in UGE was detected
mean change from baseline in UGE0–24h ([3]; 25-mg group): approximately 60 g/day
mean change from baseline in UGE0–24h ([3]; 100–400-mg groups): 80 to 110 g/day
RTG0–24h [4]: decreased
nasopharyngitis, patients with AE ([5]; canagliflozin groups pooled, 1 case in 1 of 51 patients): 2.0%
dizziness, patients with AE [5, 17]: 3.9%
toothache, patients with AE [5, 17]: 3.9%
urine ketone body present, patients with AE ([5]; canagliflozin groups pooled, 3 cases in 3 of 51 patients): 5.9%
anemia, patients with AE ([5]; canagliflozin groups pooled, 4 cases in 4 of 51 patients): 7.8%
diarrhea, patients with AE ([5]; canagliflozin groups pooled, 6 cases in 5 of 51 patients): 9.8%
occult blood positive, patients with AE ([5]; canagliflozin groups pooled, 14 cases in 12 of 51 patients): 23.5%
urinary ketones observed ([5]; canagliflozin-treated groups, all mild): 3 patients
urinary ketones observed ([5]; dose of 200 mg): 2 cases
urinary ketones observed ([5]; dose of 400 mg): 1 case
tolerability ([5]; short-term study, patients with T2DM, 25–400 mg): well tolerated
AEs related to skin disorders ([5]; whole study): not observed
urinary sodium excretion ([6]; Day 1, reversed within a week): transient nominal increase
urinary excretion of electrolytes (potassium, chloride, calcium, magnesium, inorganic phosphorus) ([6]; canagliflozin-treated groups compared with the placebo group): No remarkable changes were observed
24-h urine volume ([7]; Day 1, canagliflozin groups): slightly increased
change in urine osmolality over time from baseline ([7]; Day 1, canagliflozin-treated groups): trend toward an increase
pulse rate and incidence of orthostatic hypotension ([7]; data not shown): No increases were observed
hematocrit level ([7]; during the study period): remained unchanged
serum osmolality ([7]; during the treatment period): maintained constant
mean systolic and diastolic blood pressures ([7]; groups that received ≥100 mg): tended to decrease

NS(=O)(=O)c1cc2c(cc1Cl)N=CNS2(=O)=O [chlorothiazide]
persistence of diuretic effects [8]: about 1 week
